Scp1 inh: blocks human Scp-1 phosphatase activity; Q9GZU7; Recombinant Scp1, phosphopeptide, malachite green phosphate absorbance; inhibition, % at 20 µM; hit rate 0.88% among 340,000; AID 493091;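 active = inhibition above about 50% at 20 µM, limit read from the data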;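 also: plate controls were DMSO wells with enzyme for no effect and wells lacking enzyme for full effect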
Target sequence (Q9GZU7 76-261 limits assumed): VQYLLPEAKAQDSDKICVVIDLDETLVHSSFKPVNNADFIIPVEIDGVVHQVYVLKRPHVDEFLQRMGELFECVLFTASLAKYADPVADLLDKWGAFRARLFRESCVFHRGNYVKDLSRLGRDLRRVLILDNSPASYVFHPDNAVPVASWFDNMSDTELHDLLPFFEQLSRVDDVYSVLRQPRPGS
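Test system – truncated SCP-1 phosphatase (76-261aa) · Reagent – Phosphorylated 17-residue peptide substrate · Incubation – 45 min room-temperature reaction, 5 min colour, 30 min stabiliser · Detection – colorimetric phosphate reagent with accelerator and stabiliser, absorbance at 630 nm · Measure – % inhibition at 20 µM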
LMPTP inh: LMPTP (human) inhibition | P24666 | recombinant LMPTP-A, OMFP fluorogenic substrate, fluorescence intensity | inhibition, % at 20 µM | hit rate 0.22% among 360,000;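 active = compounds that cut the enzyme signal by at least half of the control window in the single-dose screen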;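 also: plate controls were DMSO wells with enzyme plus substrate for no effect and substrate without enzyme for full effect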
Target sequence (P24666 whole entry, looked up): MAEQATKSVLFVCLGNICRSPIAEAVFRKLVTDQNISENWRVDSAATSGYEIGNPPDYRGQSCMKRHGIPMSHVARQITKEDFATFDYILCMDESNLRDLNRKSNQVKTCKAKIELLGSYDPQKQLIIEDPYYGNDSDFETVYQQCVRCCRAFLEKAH
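Test system: LMPTP-A phosphatase enzyme; input: 0.625 nM LMPTP-A final; reagent: OMFP substrate, 400 µM final; compound dosing: 20 µM single dose, 3% DMSO; incubation: 50 min dark incubation at room temperature; measured by: endpoint fluorescence intensity from OMFP dephosphorylation; measure: % inhibition relative to no-enzyme and uninhibited control wells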
DNMT1 inh: DNMT1 (human) enzyme inhibition | hit rate 0.83% among 360,000 | P26358 | inhibition (reported as % activation of signal), % at 10 µM | DNMT1 molecular beacon, Hinp1I cleavage, fluorescence | AID 588458; in the data active = inhibition above about 50%
STEP inh: STEP (human) phosphatase inhibition; P54829; recombinant STEP, OMFP fluorogenic substrate, fluorescence; inhibition, % at 20 µM; hit rate 0.25% among 360,000;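 active = inhibition at 20 µM, scaled per plate between control wells, above about 37%, limit read from the data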;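 also: 0% = DMSO with enzyme and substrate and 100% = substrate only without enzyme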
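System: isolated STEP enzyme; schedule: 20 min enzyme reaction at room temperature, protected from light; medium: Bis-Tris buffer pH 6.0, 2.5 mM DTT, 0.005% Tween 20; signal: fluorescence, 480/540 nm; dosing: single compound dose of 20 µM, 1% DMSO final; also added: OMFP substrate, 25 µM final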
SUMO1-SIM PPI: SUMO1-SIM interaction modulation. hit rate 0.33% among 360,000. P63165. inhibition, % at 20 µM. AID 602429. SUMO1 binding to a labelled peptide, TR-FRET, 1 h; in the data active = inhibition above about 37%
Target sequence (P63165 whole entry, looked up): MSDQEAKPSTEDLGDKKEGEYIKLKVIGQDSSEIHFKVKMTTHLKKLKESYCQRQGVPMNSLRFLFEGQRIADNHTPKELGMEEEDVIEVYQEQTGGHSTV
Beacon interf DR: beacon fluorescence artifact, dose response counter-screen. shares compounds with DNMT1 inh. molecular beacon fluorescence, spectral interference counter-screen. IC50, µM. 200 tested, under 10 active; call rule not given here
DNMT1 confirm: confirmation of human DNMT1 inhibitors. shares compounds with DNMT1 inh. DNMT1 molecular beacon HinP1I cleavage, fluorescence. inhibition, % at 10 µM. hit rate 8% among 2,300;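 active = average inhibition of at least 30% in the single-concentration confirmation test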
Beacon interf: beacon fluorescence artifact counter-screen | shares compounds with DNMT1 inh | DNMT1 molecular beacon spectral interference counterscreen, fluorescence 485/520 | activation (fluorescence interference), % at 10 µM | hit rate 1% among 2,300;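 active = activation of at least 30% at 10 µM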;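 also: DNMT1 catalytic domain with a HinP1I cleavage step and a FAM/dabcyl DNA beacon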
* marks the source's active call; other numbers are inactive results; · = no result shown. An excerpt weighted towards active compounds, which were near 1.7% of everything screened.

SMILES	Scp1 inh	LMPTP inh	DNMT1 inh	STEP inh	SUMO1-SIM PPI	DNMT1 confirm	Beacon interf	others
CCNc1ccc(Br)cc(C(=O)/C=C/c2ccc(Cl)cc2Cl)c1=O	-2	17	70*	11	13	3	5
COc1cc(Cl)c(C)cc1NC(=O)COC(=O)C1CC1C (stereo not drawn)	1	1	23	-2	-2	·	·
O=C(COC(=O)/C=C/c1ccccc1)NCc1ccco1	·	-1	2	1	-10	·	·
COc1ccc(C(=O)Nc2cc(C)on2)c(OC)c1	1	-1	2	0	-5	·	·
C=CCn1c(C)cc(C(=O)Cn2ncc(Cl)c(Cl)c2=O)c1C	3	22	103*	4	-4	1	-4
O=C(NCCO)C(O)C(O)C(=O)NCCO (stereo not drawn)	-10	-1	4	0	3	·	·
Cc1cc2cc(CNC(=S)NCc3ccccc3)ccc2n1C	3	19	77*	5	-4	2	2
O=S(=O)(NC1CCCCC1Nc1ccc(Cl)cc1)c1ccccc1 (stereo not drawn)	-7	1	73*	1	0	1	4
Cc1ccc(-c2nc3ccccc3o2)cc1NC(=S)NC(=O)c1cc2ccccc2o1	-7	0	49	1	-2	·	·
COc1cc(CNc2ncnc3c2ncn3[C@H]2CN(CCc3ccccc3)C[C@@H](CO)O2)cc(OC)c1OC	·	0	-4	-2	2	·	·
CN(C(=O)COC(=O)CSc1ccc(C(N)=O)cc1[N+](=O)[O-])C1CCS(=O)(=O)C1 (stereo not drawn)	0	-1	2	-2	-30	·	·
O=C(Nc1ccc(N2CCCC2)cc1)c1ccc(Br)cc1	-1	9	58*	2	-54	13	-6
Cc1ccc(C)c(S(=O)(=O)N2CCCOC2CNC(=O)C(=O)NC2CC2)c1 (stereo not drawn)	-13	-1	2	0	2	·	·
O=C(COc1ccccc1)NCC(=O)N/N=C/C=C/c1ccccc1	-7	-2	-1	-5	0	·	·
COc1cc2[nH]c3c(=O)n(N)c(=O)[nH]c3c2cc1OC	-13	2	-2	4	-3	·	·
O=C1NC(=S)N/C1=C/c1ccc(Oc2ccc(C(F)(F)F)cc2[N+](=O)[O-])c(Cl)c1	8	-1	51*	-2	-1	1	3
Clc1ccc(C2=Nn3c(nnc3-c3cccnc3)SC2)s1	3	-2	9	4	-9	·	·
CC1(C(=O)NS(=O)(=O)c2ccc3c(c2)CCO3)CCN1C(=O)COc1ccc(Cl)cc1 (stereo not drawn)	·	-3	85*	-2	2	4	6
CSc1nc(N)nc(C2CC2)n1	-4	-2	2	-1	4	·	·
CN(C)S(=O)(=O)c1ccc2c(c1)C(CC(=O)O)OC2=O (stereo not drawn)	2	1	91*	-1	4	6	11
O=c1ccn([C@@H]2O[C@H](CO)[C@@H](O)[C@H]2O)c(=O)[nH]1	-9	-2	81*	0	-2	4	5
Cc1cc(=O)n2[nH]c(-c3ccsc3-n3c(C)ccc3C)cc2n1	47	20	67*	-1	38	8	1
CN(C)CC1CCC/C(=C\c2ccc(OC(=O)/C=C/c3ccc(Cl)c(Cl)c3)cc2)C1=O (stereo not drawn)	1	2	50*	-1	19	4	0
CCN1/C(=C\C=C2\C(=O)N(c3ccccc3)C(=S)N2C)Sc2ccccc21	14	16	55*	7	-20	2	0
COc1cc2c(cc1NC(=O)CSc1ccc(C)cc1)oc1ccccc12	-6	4	-10	1	-2	·	·
SMILES	Scp1 inh	LMPTP inh	DNMT1 inh	STEP inh	SUMO1-SIM PPI	DNMT1 confirm	Beacon interf	others
COc1ccc(NC(=O)N(C)C[C@@H]2OCc3cn(nn3)CCCC(=O)N([C@@H](C)CO)C[C@H]2C)cc1	·	-2	63*	3	3	3	3
O=C(NCc1ccco1)c1ccc([N+](=O)[O-])o1	59*	9	67*	-2	-23	3	3
O=c1c2c3c(sc2[nH]c(=S)n1Cc1ccco1)CCC3	27	13	83*	26	43*	6	1
CC(C)CNC(=O)C(=O)NCC1CCCN1S(=O)(=O)c1cccs1 (stereo not drawn)	-1	0	2	1	-1	·	·
O=C(N/N=C/c1cc(Br)c(Br)o1)c1ccc2c(c1)OCCO2	84*	35	72*	10	3	14	0
CN(C)c1ccc(Nc2nc(N)c3ccccc3n2)cc1	5	6	0	1	13	·	·
CC(=O)c1cccc(OCC(=O)N(C)CC(=O)NCc2ccco2)c1	81*	0	96*	9	17	52*	1	Beacon interf DR=>99
COCCn1c(SCC(=O)NC2(C#N)CCCCC2)nc2ccccc2c1=O	-2	-1	-2	-6	-1	·	·
CCOC(=O)C1CCN(c2c(NCCCN3CCCCC3)c(=O)c2=O)CC1	-7	0	93*	3	-2	4	2
COc1ccc2[nH]c3c(=O)n(CCCCC(=O)NCCC(C)C)c(=S)[nH]c3c2c1	-21	0	20	2	-1	·	·
CC1Cc2ccccc2N1C(=O)c1ccc2nccnc2c1 (stereo not drawn)	-9	0	1	-3	-11	·	·
COc1ccc(C(=O)NC(C(=O)NCC2(N3CCCCC3)CCCCC2)C(C)C)cc1 (stereo not drawn)	1	0	10	0	-3	·	·
Cc1cccc(C(=O)Oc2c(Br)cc(Br)cc2/C=N/NC(=O)c2ccncc2)c1	-7	0	1	0	1	·	·
CN(Cc1ccccc1)S(=O)(=O)c1ccc(NC(=O)c2ccccc2C(=O)O)cc1	-11	-2	1	2	-8	·	·
CCCN(CC(=O)Nc1ccccc1OC)C(=O)c1nc2nc(C)ccn2n1	-3	-2	2	0	4	·	·
CCNc1ccc(Br)cc(C(=O)/C=C/c2ccc(Cl)cc2)c1=O	-17	22	66*	2	20	4	1
O=C(COC(=O)Cc1ccsc1)NCc1ccccc1	2	-2	74*	23	5	3	4

High-throughput results from PubChem BioAssay.
